ASAP1 inh: blocks human ASAP1-stimulated Arf1 GTP hydrolysis. Q9ULH1. actives 0.19% (n = 360,000). GDP FP detection. inhibition, % at 16.5 µM; in the data active = inhibition above about 25%;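 also: 0% = vehicle with enzyme and substrate and 100% = no enzyme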
Target sequence (Q9ULH1 325-724 limits assumed): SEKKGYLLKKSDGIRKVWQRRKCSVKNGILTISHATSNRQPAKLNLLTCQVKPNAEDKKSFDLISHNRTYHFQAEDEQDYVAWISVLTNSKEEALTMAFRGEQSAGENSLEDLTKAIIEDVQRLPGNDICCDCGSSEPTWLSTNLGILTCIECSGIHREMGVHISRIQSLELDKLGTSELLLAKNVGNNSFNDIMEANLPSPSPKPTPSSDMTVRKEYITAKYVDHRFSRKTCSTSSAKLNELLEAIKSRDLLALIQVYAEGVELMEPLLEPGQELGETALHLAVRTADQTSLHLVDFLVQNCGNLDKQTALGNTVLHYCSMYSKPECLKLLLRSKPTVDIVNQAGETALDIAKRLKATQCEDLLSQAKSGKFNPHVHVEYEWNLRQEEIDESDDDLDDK
APOBEC3A inh: blocks human APOBEC3A ssDNA deamination | actives 0.41% (n = 330,000) | P31941 | recombinant A3A, FAM/TAMRA ssDNA deamination fluorescence | AID 493011 | inhibition, % at 20 µM;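 active = at least 40% inhibition at 20 µM here, with at most 30% in a related deaminase screen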;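 also: plate controls were A3A with DMSO for no effect and wells lacking A3A enzyme for full effect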
SUMO Mot1 rescue: SUMOylation pathway inhibition by Mot1-301 growth rescue; S. cerevisiae Mot1-301 growth rescue, ATP luminescence, 38.5C; percent above DMSO median, 100 means doubled; actives 1% (n = 320,000); AID 2716; growth rescue, % at 18.8 µM;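 active = every valid replicate shows activation above 250% relative to neutral control wells; inactive = the rest, any valid replicate at or below 250%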;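 also: OY570 slx delta 5 strain wells were the positive control but not used for scaling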
ARFGAP1 inh: inhibits rat ARF GTPase activating protein 1; inhibition, % at 16.5 µM; actives 0.26% (n = 360,000); Arfgap1-stimulated ARF1 GTP hydrolysis, GDP FP detection; Q62848; AID 651572;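 active = inhibition above a per-plate limit, mean inhibition of low control wells plus 3 SD, cut at about 25% in these data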;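 also: 0% = DMSO wells with enzyme and 100% = wells lacking Arfgap1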
Target sequence (Q62848 1-136 limits assumed): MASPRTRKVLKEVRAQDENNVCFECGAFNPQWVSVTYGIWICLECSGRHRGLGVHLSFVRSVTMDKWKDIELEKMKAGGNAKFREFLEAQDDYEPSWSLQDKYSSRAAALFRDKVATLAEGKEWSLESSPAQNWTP
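system = rat Arfgap1 catalytic domain, aa 1-136 | technique = FP, GDP Alexa 633 tracer displaced from anti-GDP antibody, 620/688 nm | compound = one concentration, 16.5 µM, DMSO 1.26% | medium = HEPES-based buffer, pH 7.5 | timing = compound-enzyme preincubation 20 min, reaction 120 min, detection 60 min, 25 °C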
C2C12 statin: suppressors of simvastatin-induced myotoxicity in C2C12 myotubes. ATP luminescence, 48 h; scaled: DMSO 0, geranylgeraniol control 100. rescue of ATP level, % at 7.49 µM. actives 0.78% (n = 330,000). AID 602340;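 active = mean ATP rescue above about 67%, or every replicate alone reaching that limit, limit read from the data, passing the limit was not always enough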;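 also: myotubes were challenged with 10 µM simvastatin during compound exposure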
A3G deaminase: blocks human APOBEC3G single-stranded DNA deamination; recombinant A3G, ssDNA deamination FAM/TAMRA fluorescence; inhibition, % at 20 µM; actives 0.28% (n = 330,000); Q9HC16;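 active = inhibition of at least 40% at 20 µM, with no more than 30% in the related APOBEC3A deaminase screen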;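 also: plate controls were DMSO wells with A3G for no effect and wells lacking A3G enzyme for full effect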
APOBEC3G confirm: APOBEC3G (human) deaminase inhibition, confirmed. shares compounds with A3G deaminase. recombinant A3G ssDNA deaminase, UDG/FAM-TAMRA fluorescence. inhibition, % at 20 µM. actives 72% (n = 890). AID 493152;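 active = inhibition reaching a set limit in any replicate at 20 µM, the limit being 80% of the first screen's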
UDG ctr A3G: counter-screen for APOBEC3G inhibitors: E. coli UDG; shares compounds with A3G deaminase; UDG counterscreen, FAM/TAMRA oligo fluorescence; inhibition, % at 20 µM; 710 tested, under 10 active; AID 504715;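 active = compounds giving 40% or more inhibition at 20 µM in any one of the three replicates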;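 also: plate controls were DMSO wells with UDG and oligo for no effect and DMSO wells lacking both for full effect; inhibitors lower the FAM signal released by uracil excision and alkaline cleavage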
Numbers without * were called inactive. Sampled rows, rich in hits. Any-hit rate of the full collection: about 2.1%.

For CC1CCc2c(sc(NC(=O)c3nc4ncccn4n3)c2C#N)C1 (centres undefined) the results were ASAP1 inh -4, APOBEC3A inh 3, SUMO Mot1 rescue -4, ARFGAP1 inh -1, C2C12 statin -42, A3G deaminase 54*, APOBEC3G confirm 40* and UDG ctr A3G -2.
Screening COc1ccc(OC)c(C(=O)c2coc3ccc(OC(C)=O)cc23)c1 returned ASAP1 inh -4, APOBEC3A inh 1, SUMO Mot1 rescue -18, ARFGAP1 inh -1, C2C12 statin -6, A3G deaminase 79* and APOBEC3G confirm -2.
`CC(=O)N(C)C[C@H]1Oc2ncc(/C=C/c3ccccc3)cc2C(=O)N([C@H](C)CO)C[C@@H]1C` gave C2C12 statin 1.
CN1[C@@H]2c3ccc(-c4ccccc4)c(=O)n3C[C@H]1[C@H](CO)[C@H]2C(=O)Nc1nccs1 was read as C2C12 statin -11.
Cc1c(N2C(=O)/C(=C\c3ccccc3O)SC2=S)c(=O)n(-c2ccccc2)n1C was read as ASAP1 inh -13, APOBEC3A inh -2, SUMO Mot1 rescue -6, ARFGAP1 inh 4, A3G deaminase 56*, APOBEC3G confirm 75* and UDG ctr A3G -1.
CCCCCCCCn1cc(C(C)=O)c(=O)[nH]c1=O was read as ASAP1 inh 3, APOBEC3A inh 2, SUMO Mot1 rescue -13, ARFGAP1 inh -5, C2C12 statin 6 and A3G deaminase -1.
S=c1[nH]nc(-c2cc(-c3ccccc3)n[nH]2)n1/N=C/c1cccc(Cl)c1 was read as ASAP1 inh 8, APOBEC3A inh -7, SUMO Mot1 rescue -3, ARFGAP1 inh -10, A3G deaminase 53*, APOBEC3G confirm 7 and UDG ctr A3G 8.
`Cc1cc(Cl)ccc1N=c1ssnc1Cl` gave ASAP1 inh -1, APOBEC3A inh 2, SUMO Mot1 rescue 128, ARFGAP1 inh 4, C2C12 statin -8, A3G deaminase 61*, APOBEC3G confirm 62* and UDG ctr A3G -4.
`Cc1ccc(Oc2ccc(/C=N/O)cn2)cc1` gave ASAP1 inh -11, APOBEC3A inh -5, SUMO Mot1 rescue 1, ARFGAP1 inh 10, C2C12 statin 24, A3G deaminase 61*, APOBEC3G confirm -1 and UDG ctr A3G -4.
Cc1cc(C)c2c(=O)n(CC(=O)N3CCC(N4CCCCC4)CC3)sc2n1 was read as ASAP1 inh 15, APOBEC3A inh -7, SUMO Mot1 rescue -13, ARFGAP1 inh -1, C2C12 statin -9, A3G deaminase 49*, APOBEC3G confirm 82* and UDG ctr A3G 0.
For CCC1(c2ccccc2)NC(=O)N(CC(=O)N(C)CC(=O)Nc2c(C)cccc2C)C1=O (centres undefined) the results were ASAP1 inh -8, APOBEC3A inh 4, SUMO Mot1 rescue 31, ARFGAP1 inh -2, C2C12 statin 0 and A3G deaminase -1.
CC(/C=N/n1c(-c2cc(C)[nH]n2)n[nH]c1=S)=C\c1ccccc1 was read as ASAP1 inh 0, APOBEC3A inh 2, SUMO Mot1 rescue -24, ARFGAP1 inh 5, A3G deaminase 44* and APOBEC3G confirm 26.
`Cc1ccc(-c2cc(C(F)F)n3ncc(C(=O)Nc4c(C)nn(Cc5c(Cl)cccc5Cl)c4C)c3n2)cc1` gave ASAP1 inh 4, APOBEC3A inh 0, SUMO Mot1 rescue -8, ARFGAP1 inh -5, C2C12 statin -36 and A3G deaminase -5.
`Cc1c2cnn(CC(=O)Nc3c(F)c(F)cc(F)c3F)c(=O)c2c(C)n1Cc1ccccc1F` gave ASAP1 inh -5, APOBEC3A inh 27, ARFGAP1 inh -2, C2C12 statin 2, A3G deaminase 45*, APOBEC3G confirm 48* and UDG ctr A3G -2.
Screening Cc1cc(C)nc(/N=c2/ssnc2Cl)c1 returned ASAP1 inh -6, APOBEC3A inh -3, SUMO Mot1 rescue 2, ARFGAP1 inh 5, C2C12 statin 30 and A3G deaminase 3.
For C[C@@H]1CN([C@H](C)CO)C(=O)c2cc(C#CCN(C)C)cnc2O[C@H]1CN(C)C the results were C2C12 statin -15.
`CCn1nc(C)c(CNC(=O)C2CCC(=O)N(CCc3ccc(Cl)cc3)C2)c1C` (centres undefined) gave ASAP1 inh -8, APOBEC3A inh 6, SUMO Mot1 rescue 3, ARFGAP1 inh 0, C2C12 statin -12, A3G deaminase 44* and APOBEC3G confirm -1.
For COc1ccc(S(=O)(=O)Nc2ccc3c(c2)C(=O)N([C@@H](C)CO)C[C@@H](C)[C@H](CN(C)S(=O)(=O)c2cccs2)OCCCC[C@@H](C)O3)cc1 the results were C2C12 statin 34.
For COc1ccc(OC)c(/C=N/n2c(-c3n[nH]c4c3CCC4)n[nH]c2=S)c1 the results were ASAP1 inh -1, APOBEC3A inh -6, SUMO Mot1 rescue -5, ARFGAP1 inh -7, C2C12 statin 0, A3G deaminase 42*, APOBEC3G confirm 83* and UDG ctr A3G -2.
Screening CCOc1ccc(C(=S)NC2CCCCC2)cc1OC returned ASAP1 inh -5, APOBEC3A inh -2, SUMO Mot1 rescue 2, ARFGAP1 inh 7, C2C12 statin -6, A3G deaminase 58*, APOBEC3G confirm 50* and UDG ctr A3G 4.
CCC(CC)C(=O)c1c[nH]c(C(=O)N2CCN(c3ccc(OC)cc3)CC2)c1 was read as ASAP1 inh 10, APOBEC3A inh -6, SUMO Mot1 rescue 2, ARFGAP1 inh -20, C2C12 statin 7, A3G deaminase 48*, APOBEC3G confirm -2 and UDG ctr A3G -5.
`O=C(c1ccccc1F)N1CC[C@@H]2[C@H]1c1cc(C#Cc3ccccc3F)ccc1N[C@@H]2CO` gave C2C12 statin 24.
`Cc1ccc(Cn2c(=S)[nH]c3ccc(N4CCOCC4)cc3c2=O)o1` gave ASAP1 inh 0, APOBEC3A inh 10, SUMO Mot1 rescue -10, ARFGAP1 inh -3, A3G deaminase 59* and APOBEC3G confirm 76*.
O=C1NN=C(CSc2n[nH]c(=S)s2)CS1 was read as ASAP1 inh 2, APOBEC3A inh 1, SUMO Mot1 rescue 0, ARFGAP1 inh 0, A3G deaminase 67*, APOBEC3G confirm 67* and UDG ctr A3G 2.
